These results are taken from article PMC10810238 (Arabian journal of chemistry, 2023).

Data set [1] in a line: In vitro cytotoxicity with L-6 cells. In kind it is cell-based. The settings on record: rat, L-6 cells (rat skeletal myoblasts).
The subject of data set [2] is P. falciparum NF54 strain. Description: In vitro antiplasmodial screening, 3H-hypoxanthine incorporation assay. In kind it is cell-based, Plasmodium falciparum. The conditions noted are these: for Selectivity Index: L6 IC50 / Pf IC50. The gist of the method:
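P. falciparum NF54 erythrocytic stages were grown in human A+ red cells (2.5% haematocrit, 0.3% parasitaemia) in hypoxanthine-free RPMI 1640 with HEPES, NaHCO₃, neomycin and Albumax. Test compound was stocked in DMSO at 10 mg/ml and diluted in medium to […]. Plates ran 48 h at 37 °C under 4% CO₂/3% O₂/93% N₂, then 0.5 µCi ³H-hypoxanthine was added for 24 h. Cells were harvested for scintillation counting. IC50 came from sigmoidal curves by linear regression, with chloroquine as standard.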

Data set [3] can be described thus: In vivo acute toxicity. Details: species or system Swiss albino mice. The gist of the method: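 Male and female Swiss albino mice, 6–8 weeks old, were dosed per OECD guidance. Each group got one oral dose of test compound (100, 200, 400, 2000 or 5000 mg/kg) in 10% DMSO/10% Tween 80/80% water; a vehicle group served as control. Intoxication signs and mortality were watched for the first 30 min, then over 14 d. Mice were weighed on the first and final day (final day 14 d for the three lower doses, 7 d for the two higher). LD50 was the geometric mean of the least lethal dose and the highest non-lethal dose (Lorke). Kidney and liver were examined by histology, with paired t-test statistics.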

For data set [4], the system named is Plasmodium berghei NK 65 strain. Description: Mean Survival Time. In kind it is in vivo, Plasmodium berghei in Swiss albino mice. The gist of the method: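 Peters' 4-day suppressive design: male and female Swiss albino mice (14–31 g) were inoculated with P. berghei NK 65 and randomised into five groups. Test compound in vehicle (100, 200 or 400 mg/kg) was given orally once daily on days 0–4, first dose 2 h after inoculation. Chloroquine at 100 mg/kg was the positive control and vehicle alone the negative control. Mortality was recorded for 30 days from inoculation.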

Data set [5] has the same test system. Description: Peter's four-day suppressive test. In kind it is in vivo, Plasmodium berghei in Swiss albino mice. The conditions noted are these: for % Parasitemia: mean ± SEM.
Data set [6] has as its system P. falciparum NF 54 strain. The conditions noted are these: ref Miglianico et al., 2023; cited from earlier work.
The mark [7] stands for this setting: Plasmodium falciparum, NF54, read-out: Antiplasmodial (Pf) IC50, NF54 strain, erythrocytic stages.
Setting [8] is: 100 mg/kg oral daily Days 0-4, monitored 30 days, (+) = animals survived.
[9] abbreviates: read-out: Antiplasmodial (Pf) IC50, NF54 strain, erythrocytic stages.
Where [10] appears, read: 100 mg/kg oral daily Days 0-4, Day 4 blood.

Values joined by “and” are separate entries in the source; they are usually repeats but may differ in a detail not shown here. Identical values can stand only once. Like-named read-outs stand apart in the source and are kept apart here.

Broadly, the IC50 is the midpoint of a concentration-inhibition curve.

Molecule `N=C(NO)c1ccc(NC(=S)NOCc2ccccc2)cc1` [Compound 2b, 4-(3-(Benzyloxy)thioureido)-N-hydroxybenzimidamide] gave an IC50 at 72 h in data set [1] of 18.2 µM. Also, in data set [2], the “Selectivity Index” value is on record as 7.59. In addition, the IC50 in data set [2] (setting [7]) is 2400 nM.
The like results for `N=C(NO)c1ccc(C(=O)NO)cc1` [Compound 1c, N-Hydroxy-4-(N-hydroxycarbamimidoyl)benzamide] were, in that order, 11 µM, 27.04 and 405 nM.
As to `Nc1ccc(C(=O)NO)cc1` [Compound 3b, 4-Aminobenzenecarbohydroxamic acid], the “Mortality D0” value in data set [3] (100 mg/kg bdw oral, 4 mice) was determined as 0; in data set [3] (200 mg/kg bdw oral, 4 mice), 0; in data set [3] (400 mg/kg bdw oral, 4 mice) it was 0; in data set [3] (2,000 mg/kg bdw oral, 4 mice) it was 0; in data set [3] (5,000 mg/kg bdw oral, 1 mouse), 0. Further, the “Mortality D1” value in data set [3] (100 mg/kg bdw oral, 4 mice) is 0; in data set [3] (200 mg/kg bdw oral, 4 mice) it was 0; in data set [3] (400 mg/kg bdw oral, 4 mice), 1; in data set [3] (2,000 mg/kg bdw oral, 4 mice), 0; in data set [3] (5,000 mg/kg bdw oral, 1 mouse), 0. Moreover, the “Mortality D5” value in data set [3] (100 mg/kg bdw oral, 4 mice) is listed as 1; in data set [3] (200 mg/kg bdw oral, 4 mice) it was 0; in data set [3] (400 mg/kg bdw oral, 4 mice) it was 0; in data set [3] (2,000 mg/kg bdw oral, 4 mice) it was 0; in data set [3] (5,000 mg/kg bdw oral, 1 mouse), 0. The “Mortality D7” value in data set [3] (100 mg/kg bdw oral, 4 mice) is 0; in data set [3] (200 mg/kg bdw oral, 4 mice), 0; in data set [3] (400 mg/kg bdw oral, 4 mice), 0; in data set [3] (2,000 mg/kg bdw oral, 4 mice), 0; in data set [3] (5,000 mg/kg bdw oral, 1 mouse), 0. The “Mortality D14” value in data set [3] (100 mg/kg bdw oral, 4 mice) came out at 0; in data set [3] (200 mg/kg bdw oral, 4 mice), 0; in data set [3] (400 mg/kg bdw oral, 4 mice) it was 0; in data set [3] (2,000 mg/kg bdw oral, 4 mice), 0; in data set [3] (5,000 mg/kg bdw oral, 1 mouse), 0. For the same molecule, in data set [3] (100 mg/kg, 200 mg/kg and 400 mg/kg, mice), the Liver histology result is reported as “mild to moderate vacuolar degeneration of hepatocytes”. Moreover, the Kidney histology result is “Kidney tubular degeneration” in data set [3] (100 mg/kg, mice); “Severe congestion and edema” in data set [3] (400 mg/kg, mice); “no lesions” in data set [3] (2000 mg/kg, mice). The “% Mortality” value in data set [3] (200 mg/kg bdw oral, 4 mice) is 0%; in data set [3] (2,000 mg/kg bdw oral, 4 mice) it was 0%; in data set [3] (5,000 mg/kg bdw oral, 1 mouse) it was 0%. For the same molecule, the “Toxicity at the highest concentration limit” value in data set [3] (5000 mg/kg, single oral dose, mice) is given as “no toxicity”. Further, the Body weight change entry in data set [3] (with increase in concentration of compound, acute toxicity study, mice) is “gained additional weight”. The concentration for half-maximal inhibition (IC50) at 72 h in data set [1] was found to be 6.6 µM. For the same molecule, the MST in data set [4] (setting [8]) is listed as 24 days; in data set [4] (200 mg/kg oral daily Days 0-4, monitored 30 days) it was 29.5 days; in data set [4] (400 mg/kg oral daily Days 0-4, monitored 30 days, (+) = animals survived) it was 30 (+) days. The “Selectivity Index” value in data set [2] came out at 44.92. Moreover, the half-maximal inhibitory concentration (IC50) in data set [2] (setting [7]) is less than 200 nM; in data set [2] (setting [9]), 147 nM. Besides, the “% Suppression ± SEM” value in data set [5] (100 mg/kg oral daily Days 0-4) is 51.99 ± 10.38%; in data set [5] (200 mg/kg oral daily Days 0-4), 78.55 ± 13.35%; in data set [5] (400 mg/kg oral daily Days 0-4) it was 80.53% and 80.53 ± 3.26%. Besides, the “% Parasitemia” value was 6.25 ± 0.95% in data set [5] (setting [10]); 2.95 ± 1.95% in data set [5] (200 mg/kg oral daily Days 0-4, Day 4 blood); 2.6 ± 0.6% in data set [5] (400 mg/kg oral daily Days 0-4, Day 4 blood).
Molecule `CCN(CC)CCCC(C)Nc1ccnc2cc(Cl)ccc12` (stereo not shown) [Chloroquine, chloroquine, reference compound] returned an IC50 at 72 h in data set [1] of 66.1 µM. The MST in data set [4] (setting [8]) is 30 (+) days. Moreover, in data set [2], the “Selectivity Index” value turned out to be 33069.00. The IC50 in data set [2] (setting [7]) was determined as 2 nM. The “% Suppression ± SEM” value in data set [5] (100 mg/kg oral daily Days 0-4) was found to be 81.71 ± 1.82%; in data set [5] (100 mg/kg oral daily Days 0-4, listed as standard drug), 81.71%. Moreover, in data set [5] (setting [10]), the “% Parasitemia” value is given as 2.4 ± 0.08%.
`COc1cc([C@@H]2c3cc4c(cc3[C@H](O)[C@H]3COC(=O)[C@H]23)OCO4)cc(OC)c1OC` [Podophyllotoxin, reference compound]: in data set [1], the IC50 at 72 h worked out at 0.002 µM.
Consider `CC1(C)N=C(N)N=C(N)N1c1ccc(Cl)cc1` [cycloguanil], for which the IC50 in data set [6] was 4.5 nM.
As for `CCc1nc(N)nc(N)c1-c1ccc(Cl)cc1` [Pyrimethamine], the half-maximal inhibitory concentration (IC50) in data set [6] was 17 nM.
The molecule `Cl.N=C(N)c1ccc(C(=O)NO)cc1` [Compound 1d, 4-Carbamimidoyl-N-hydroxybenzamide Hydrochloride] returned an IC50 at 72 h in data set [1] of 19.6 µM. For the same molecule, in data set [2], the “Selectivity Index” value is given as 98.72. For the same molecule, the IC50 was less than 200 nM in data set [2] (setting [7]) and 199 nM in data set [2] (setting [9]).
